In ChEMBL document CHEMBL1157324, “Lophocladines, bioactive alkaloids from the red alga Lophocladia sp” (J Nat Prod, 2006):
Calls of active or inactive are those of the source. No cut-off for these calls is given here.

Experiments:
[1] = biological target: Delta-type opioid receptor (Homo sapiens) (UniProt P41143); test: Displacement of [3H][D-Ala2,D-Leu5]enkephalin from human cloned delta opioid receptor at 10 uM
Method in brief: (§1)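 Receptor screen run by the NIMH Psychoactive Drug Screening Program. Each compound at 10 μM incubated with the relevant receptor preparation; percent inhibition of radioligand binding determined.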

NCI-H460 [2] = test: Cytotoxicity against human NCI-H460 cells at 45 uM after 48 hrs by MTT assay; type: functional, cell-based
Method in brief: (§2)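 Cells grown in RPMI-1640 with L-glutamine, 1 mM pyruvate, penicillin/streptomycin, 0.2% bicarbonate and 10% FBS, seeded at 6000 cells/well. After 24 h, compound in DMSO diluted into serum-free medium was added (DMSO under 1% final), as a single screening concentration or a dilution series. Viability by MTT reduction after 48 h.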

[3] = Displacement of radiolabeled MK801 from NMDA receptor at 10 uM; method in brief: as §1
[4] = biological target: Delta-type opioid receptor (Homo sapiens) (UniProt P41143); test: Agonist activity at human delta opioid receptor expressed in CHO cells assessed as inhibition of forskolin-stimulated adenylyl cyclase relative to [D-Pen2,D-Pen5]-enkephalin; type: functional, cell-based
Method in brief: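 δ-Opioid receptor-expressing CHO cells washed with serum-free F12 Ham's medium, labelled 8 h with 1.2 μCi [3H]adenine. Then 40 min at 37 °C with 50 μM Ro20-1724, peptidase inhibitors (10 μM bestatin, 30 μM captopril, 50 μM L-leucyl-L-leucine), 50 μM forskolin and varied ligand concentrations. [3H]cAMP isolated on cation-exchange resin and alumina, counted with [14C]cAMP recovery correction.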

MDA-MB-435 [5] = test: Cytotoxicity against human MDA-MB-435 cells at 450 uM after 48 hrs by SRB assay; type: functional, cell-based
Method in brief: (§3)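 MDA-MB-435 cells grown in IMEM with 10% FBS, attached 24 h in 96-well plates, then exposed 48 h to compound or EtOH vehicle. Fixed with 10% TCA at 4 °C for 1 h, stained with 0.4% SRB for 30 min, washed with 1% HOAc, solubilised in 10 mM Tris. Absorbance read at 560 nm. IC50 taken from linear portion of log dose-response curves.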

N2a = test: Cytotoxicity against mouse Neuro2a cells at 45 uM after 48 hrs by MTT assay; type: functional, cell-based; method in brief: as §2
A10 [6] = test: Induction of actin microfilament disrupting activity in rat A10 cells at 45 uM after 24 hrs; type: functional, cell-based
Method in brief: (§4)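 A-10 rat aortic smooth muscle cells on glass coverslips in BME with 10% fetal calf serum, treated 24 h. Fixed in 3% paraformaldehyde, permeabilised with 0.2% Triton X-100, reduced with sodium borohydride. Actin stained 45 min with 100 nM TRITC-phalloidin, DNA with DAPI. Examined by fluorescence microscopy.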

NCI-H460 [7] = test: Induction of morphological changes in human NCI-H460 cells at 13.5 uM after 6 days; type: functional
A10 [8] = test: Induction of microtubule depolymerization in rat A10 cells at 113 uM after 24 hrs by indirect immunofluorescence technique; type: functional, cell-based
Method in brief: (§5)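 A-10 cells on glass coverslips in Basal Medium Eagle with 10% FBS, treated 18-24 h. Methanol-fixed, blocked with 10% calf serum, probed with monoclonal β-tubulin antibody then FITC sheep anti-mouse secondary for 1 h. Nuclei stained with 0.1 μg/mL DAPI. Examined by fluorescence microscopy.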

NCI-H460 [9] = test: Induction of morphological changes in human NCI-H460 cells at 13.5 uM after 24 hrs; type: functional, cell-based
A10 [10] = test: Induction of microtubule depolymerization in rat A10 cells at 45 uM after 24 hrs by indirect immunofluorescence technique; type: functional; conditions: A10, 24 h; method in brief: as §5
MDA-MB-435 [11] = test: Cell cycle arrest in human MDA-MB-435 cells assessed as accumulation at S phase at 20 uM after 24 hrs by flow cytometry; type: functional
Method in brief: (§6)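 MDA-MB-435 cells grown in IMEM with 10% FBS and gentamycin. Exposed 24 h to vehicle or sample, harvested and stained with Krishan's reagent. Propidium iodide intensity read by flow cytometry, with quality-control samples each run. Percentage of cells in each cycle phase fitted by manual analysis.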

MDA-MB-435 [12] = test: Cell cycle arrest in human MDA-MB-435 cells assessed as accumulation at G2/M phase at 20 uM after 24 hrs by flow cytometry; type: functional; method in brief: as §6
NCI-H460 [13] = test: Cytotoxicity against human NCI-H460 cells after 48 hrs by MTT assay; type: functional, cell-based; conditions: NCI-H460, 48 h; method in brief: as §2
A10 [14] = test: Induction of nucleus breakdown into micronuclei in rat A10 cells; type: functional, cell-based; method in brief: as §5
A10 [15] = test: Induction of actin microfilament disrupting activity in rat A10 cells at 113 uM after 24 hrs; type: functional, cell-based; method in brief: as §4
MDA-MB-435 [16] = test: Cytotoxicity against human MDA-MB-435 cells after 48 hrs by SRB assay; type: functional, cell-based; conditions: MDA-MB-435, 48 h; method in brief: as §3
MDA-MB-435 [17] = test: Cell cycle arrest in human MDA-MB-435 cells assessed as accumulation at G1 phase at 20 uM after 24 hrs by flow cytometry; type: functional; method in brief: as §6

Sequence of Delta-type opioid receptor (Homo sapiens) (P41143 whole entry): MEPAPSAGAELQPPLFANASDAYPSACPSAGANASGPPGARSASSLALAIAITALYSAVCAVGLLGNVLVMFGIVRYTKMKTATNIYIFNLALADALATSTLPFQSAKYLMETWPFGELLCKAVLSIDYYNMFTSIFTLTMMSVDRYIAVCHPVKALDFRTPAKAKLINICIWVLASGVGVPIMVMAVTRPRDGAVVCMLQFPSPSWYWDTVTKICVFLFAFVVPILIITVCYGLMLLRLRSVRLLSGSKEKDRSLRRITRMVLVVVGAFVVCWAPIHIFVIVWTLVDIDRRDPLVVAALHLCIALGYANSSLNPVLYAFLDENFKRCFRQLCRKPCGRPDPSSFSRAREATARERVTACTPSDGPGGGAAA

For `O=c1[nH]cc(-c2ccccc2)c2ccncc12`, the inhibition [1] was 50%, the Activity (NCI-H460 [2]) was “inactive” and the inhibition [3] was 50%. For the same molecule, the Activity [4] was “inactive”, the Activity (MDA-MB-435 [5]) was “inactive” and the Activity (N2a) was “inactive”.

With `Nc1ncc(-c2ccccc2)c2ccncc12` [LOPHOCLADINE B] the Activity (A10 [6]) was “inactive”, the Activity (NCI-H460 [7]) was 80% and the Activity (A10 [8]) was “Active”. The Activity (NCI-H460 [9]) was “Active”, the inhibition at 45 µM (A10 [10]) was 85% and the Activity (MDA-MB-435 [11]) was 8%. The Activity (MDA-MB-435 [12]) was 72.2%, the IC50 (NCI-H460 [13]) was 64.6 µM and the Activity (A10 [14]) was “Active”. The Activity (A10 [15]) was “inactive”, the IC50 (MDA-MB-435 [16]) was 3.1 µM and the Activity (MDA-MB-435 [17]) was 19.8%. For the same molecule, the Activity (N2a) was “inactive”.
